Calls of active or inactive are those of the source. The calls are words filed in the database; no cut-off is given here.
What was measured:
[1] = target: G-protein coupled receptor 68 (Homo sapiens) (UniProt Q15743); test: Positive allosteric modulation of human GPR68 expressed in HEK293T cells co-expressing Gs assessed as stimulation of proton-mediated cAMP production by measuring allosteric affinity cooperativity in HBSS buffer containing pH 6.8 to 8.2 HEPES/pH 8.3 to 8.6 TAPS measured after 20 to 30 mins in presence of PDE inhibitor Ro 20-1724 by luciferase-glo reporter gene assay; type: functional, cell-based
Outline: (§1)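 Transient co-transfection of HEK293T with receptor and GloSensor plasmids using PEI, overnight, then replated in DMEM + 1% dFBS for 6–24 h. Luciferin 3.5 mM loaded for 1 h at 37 °C in HBSS/20 mM TAPS, pH 8.40. Proton series: Ca/Mg-free HBSS with MES (pH 5.60–6.70), HEPES (6.80–8.20) or TAPS (8.30–8.60), plus 10 μM Ro 20-1724. BSA 1 mg/mL added where solubility required. Luminescence read at 20–30 min. At least six 16-point proton curves across modulator concentrations, quadruplicate, ≥3 independent assays.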

[2] = target: G-protein coupled receptor 68 (Homo sapiens) (UniProt Q15743); test: Positive allosteric modulation of human GPR68 expressed in HEK293T cells co-expressing Gs assessed as stimulation of proton-mediated cAMP production by measuring efficacy cooperativity in HBSS buffer containing pH 6.8 to 8.2 HEPES/pH 8.3 to 8.6 TAPS measured after 20 to 30 mins in presence of PDE inhibitor Ro 20-1724 by luciferase-glo reporter gene assay; type: functional, cell-based; outline: as §1
[3] = target: G-protein coupled receptor 68 (Homo sapiens) (UniProt Q15743); test: Positive allosteric modulation of human GPR68 expressed in HEK293T cells co-expressing Gs assessed as stimulation of proton-mediated cAMP production by measuring allosteric binding affinity in HBSS buffer containing pH 6.8 to 8.2 HEPES/pH 8.3 to 8.6 TAPS measured after 20 to 30 mins in presence of PDE inhibitor Ro 20-1724 by luciferase-glo reporter gene assay; type: functional, cell-based; outline: as §1
[4] = target: G-protein coupled receptor 68 (Homo sapiens) (UniProt Q15743); test: Positive allosteric modulation of human GPR68 expressed in HEK293T cells co-expressing Gs assessed as stimulation of proton-mediated cAMP production by measuring allosteric index in HBSS buffer containing pH 6.8 to 8.2 HEPES/pH 8.3 to 8.6 TAPS measured after 20 to 30 mins in presence of PDE inhibitor Ro 20-1724 by luciferase-glo reporter gene assay; type: functional, cell-based; outline: as §1
[5] = target: G-protein coupled receptor 68 (Homo sapiens) (UniProt Q15743); test: Positive allosteric modulation of human GPR68 expressed in HEK293T cells co-expressing Gs assessed as stimulation of proton-mediated cAMP production in HBSS buffer containing pH 6.8 to 8.2 HEPES/pH 8.3 to 8.6 TAPS measured after 20 to 30 mins in presence of PDE inhibitor Ro 20-1724 by luciferase-glo reporter gene assay; type: functional, cell-based; outline: as §1
[6] = target: G-prodeshotein coupled receptor 4 (Homo sapiens) (UniProt P46093); test: Positive allosteric modulation of human GPR4 expressed in HEK293T cells co-expressing Gs assessed as stimulation of proton-mediated cAMP production in HBSS buffer containing pH 6.8 to 8.2 HEPES/pH 8.3 to 8.6 TAPS measured after 20 to 30 mins in presence of PDE inhibitor Ro 20-1724 by luciferase-glo reporter gene assay; type: functional, cell-based; outline: as §1
[7] = target: G-protein coupled receptor 65 (Homo sapiens) (UniProt Q8IYL9); test: Positive allosteric modulation of human GPR65 expressed in HEK293T cells co-expressing Gs assessed as stimulation of proton-mediated cAMP production in HBSS buffer containing pH 6.8 to 8.2 HEPES/pH 8.3 to 8.6 TAPS measured after 20 to 30 mins in presence of PDE inhibitor Ro 20-1724 by luciferase-glo reporter gene assay; type: functional, cell-based; outline: as §1
[8] = target: G-prodeshotein coupled receptor 4 (Homo sapiens) (UniProt P46093); test: Positive allosteric modulation of human GPR4 expressed in HEK293T cells co-expressing Gs assessed as stimulation of proton-mediated cAMP production at higher concentration in HBSS buffer containing pH 6.8 to 8.2 HEPES/pH 8.3 to 8.6 TAPS measured after 20 to 30 mins in presence of PDE inhibitor Ro 20-1724 by luciferase-glo reporter gene assay; type: functional, cell-based; outline: as §1
[9] = target: G-protein coupled receptor 65 (Homo sapiens) (UniProt Q8IYL9); test: Positive allosteric modulation of human GPR65 expressed in HEK293T cells co-expressing Gs assessed as stimulation of proton-mediated cAMP production at higher concentration in HBSS buffer containing pH 6.8 to 8.2 HEPES/pH 8.3 to 8.6 TAPS measured after 20 to 30 mins in presence of PDE inhibitor Ro 20-1724 by luciferase-glo reporter gene assay; type: functional, cell-based; outline: as §1
[10] = target: T1, 5-hydroxytryptamine receptor 2B (Homo sapiens, UniProt P41595); test: Displacement of [3H]LSD from recombinant human 5HT2B stably expressed in HEK cell membranes incubated for 90 mins under dark condition by microbeta scintillation counting analysis
[11] = target: T1, 5-hydroxytryptamine receptor 2B; test: Agonist activity at human 5HT2B receptor expressed in Flp-In-HEK cells co-expressing Gq assessed as stimulation of calcium mobilization measured for 2 mins by fluo-4 calcium dye-based FLIPR assay; type: functional, cell-based
Outline: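 HEK293 cells stably expressing 5-HT2B, seeded overnight (16–20 h) on poly-L-Lys in DMEM + 1% dFBS. Fluo-4 Direct dye loaded for 1 h at 37 °C in HBSS/20 mM HEPES/2.5 mM probenecid, pH 7.40. Drug diluted in buffer with 1 mg/mL BSA and 0.1 mg/mL ascorbic acid. Fluorescence read for 2 min; peak fold of basal within the first minute.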

[12] = target: T1, 5-hydroxytryptamine receptor 2B; test: Antagonist activity at human 5HT2B receptor expressed in Flp-In-HEK cells co-expressing Gq assessed as inhibition of 5HT-induced stimulation of calcium mobilization preincubated for 10 mins followed by 5HT addition by fluo-4 calcium dye-based FLIPR assay; type: functional, cell-based
[13] = target: T2, Atypical chemokine receptor 3 (Homo sapiens, UniProt P25106); test: Agonist activity at human ACKR3 expressed in HTLA cells assessed as stimulation of beta-arrestin recruitment at 1 uM incubated for 16 to 20 hrs by bright-glo luminescence assay; type: cell-based
[14] = target: T2, Atypical chemokine receptor 3; test: Agonist activity at human ACKR3 expressed in HTLA cells assessed as stimulation of beta-arrestin recruitment incubated for 16 to 20 hrs by bright-glo luminescence assay; type: cell-based
Outline: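 Tango arrestin assay in HTLA cells transfected with receptor DNA overnight in DMEM + 10% FBS, then replated on poly-L-Lys in DMEM + 1% dFBS. Drugs added 6 h later and incubated overnight (16–20 h). Medium removed, Bright-Glo added, luminescence counted.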

[15] = target: G-protein coupled receptor 68 (Mus musculus) (UniProt Q8BFQ3); test: Positive allosteric modulation of mouse GPR68 expressed in HEK293T cells co-expressing Gs assessed as stimulation of proton-mediated cAMP production by measuring allosteric affinity cooperativity in HBSS buffer containing pH 6.8 to 8.2 HEPES/pH 8.3 to 8.6 TAPS measured after 20 to 30 mins in presence of PDE inhibitor Ro 20-1724 by luciferase-glo reporter gene assay; type: functional, cell-based
Outline: (§2)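 α, β and KB obtained by fitting proton responses with and without modulator to the standard allosteric operational model. Overall index is log(αβ/KB). Values are mean ± SEM from ≥3 independent assays, each run in triplicate or quadruplicate.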

[16] = target: G-protein coupled receptor 68 (Mus musculus) (UniProt Q8BFQ3); test: Positive allosteric modulation of mouse GPR68 expressed in HEK293T cells co-expressing Gs assessed as stimulation of proton-mediated cAMP production by measuring efficacy cooperativity in HBSS buffer containing pH 6.8 to 8.2 HEPES/pH 8.3 to 8.6 TAPS measured after 20 to 30 mins in presence of PDE inhibitor Ro 20-1724 by luciferase-glo reporter gene assay; type: functional, cell-based; outline: as §2
[17] = target: G-protein coupled receptor 68 (Mus musculus) (UniProt Q8BFQ3); test: Positive allosteric modulation of mouse GPR68 expressed in HEK293T cells co-expressing Gs assessed as stimulation of proton-mediated cAMP production by measuring allosteric index in HBSS buffer containing pH 6.8 to 8.2 HEPES/pH 8.3 to 8.6 TAPS measured after 20 to 30 mins in presence of PDE inhibitor Ro 20-1724 by luciferase-glo reporter gene assay; type: functional, cell-based; outline: as §2

Chain of G-protein coupled receptor 68 (Mus musculus) (Q8BFQ3 whole entry): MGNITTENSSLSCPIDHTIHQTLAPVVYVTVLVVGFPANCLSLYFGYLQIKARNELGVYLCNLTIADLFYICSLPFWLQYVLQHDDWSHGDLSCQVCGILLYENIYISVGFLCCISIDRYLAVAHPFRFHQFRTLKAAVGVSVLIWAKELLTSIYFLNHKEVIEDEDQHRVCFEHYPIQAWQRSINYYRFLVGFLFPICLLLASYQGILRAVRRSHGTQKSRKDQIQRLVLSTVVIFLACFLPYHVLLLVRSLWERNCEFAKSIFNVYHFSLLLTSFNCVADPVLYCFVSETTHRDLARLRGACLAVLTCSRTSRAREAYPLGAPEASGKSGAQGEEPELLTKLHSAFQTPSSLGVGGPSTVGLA
Chain of G-protein coupled receptor 65 (Homo sapiens) (Q8IYL9 whole entry): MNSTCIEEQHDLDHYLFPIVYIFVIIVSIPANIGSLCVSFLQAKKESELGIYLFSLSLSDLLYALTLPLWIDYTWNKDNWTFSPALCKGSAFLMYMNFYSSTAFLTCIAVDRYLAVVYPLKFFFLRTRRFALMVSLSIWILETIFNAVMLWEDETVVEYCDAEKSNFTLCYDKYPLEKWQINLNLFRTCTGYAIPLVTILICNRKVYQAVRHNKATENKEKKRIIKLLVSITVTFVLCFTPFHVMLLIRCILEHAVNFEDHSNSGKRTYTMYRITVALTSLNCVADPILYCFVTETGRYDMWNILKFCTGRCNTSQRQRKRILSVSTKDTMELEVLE
Chain of G-prodeshotein coupled receptor 4 (Homo sapiens) (P46093 whole entry, looked up): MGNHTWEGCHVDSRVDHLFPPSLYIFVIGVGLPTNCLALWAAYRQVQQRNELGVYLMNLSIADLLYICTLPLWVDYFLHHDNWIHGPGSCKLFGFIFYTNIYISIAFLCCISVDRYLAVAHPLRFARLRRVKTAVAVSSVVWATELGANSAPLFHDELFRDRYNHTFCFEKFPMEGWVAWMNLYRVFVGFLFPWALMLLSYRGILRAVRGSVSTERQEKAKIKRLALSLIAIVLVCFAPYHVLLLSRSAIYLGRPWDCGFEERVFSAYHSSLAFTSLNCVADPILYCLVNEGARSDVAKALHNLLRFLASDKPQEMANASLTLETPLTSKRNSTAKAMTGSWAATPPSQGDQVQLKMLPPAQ
Chain of G-protein coupled receptor 68 (Homo sapiens) (Q15743 whole entry): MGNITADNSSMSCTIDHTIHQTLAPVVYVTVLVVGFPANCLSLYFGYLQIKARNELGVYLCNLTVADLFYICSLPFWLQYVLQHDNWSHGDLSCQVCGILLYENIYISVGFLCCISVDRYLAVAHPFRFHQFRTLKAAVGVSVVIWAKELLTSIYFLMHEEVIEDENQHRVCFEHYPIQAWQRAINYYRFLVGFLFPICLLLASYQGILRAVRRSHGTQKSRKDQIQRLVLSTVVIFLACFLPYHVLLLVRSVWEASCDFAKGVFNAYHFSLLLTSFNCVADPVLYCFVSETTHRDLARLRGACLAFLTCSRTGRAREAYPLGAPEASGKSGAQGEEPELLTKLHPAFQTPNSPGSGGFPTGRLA
T1 sequence (P41595 whole entry): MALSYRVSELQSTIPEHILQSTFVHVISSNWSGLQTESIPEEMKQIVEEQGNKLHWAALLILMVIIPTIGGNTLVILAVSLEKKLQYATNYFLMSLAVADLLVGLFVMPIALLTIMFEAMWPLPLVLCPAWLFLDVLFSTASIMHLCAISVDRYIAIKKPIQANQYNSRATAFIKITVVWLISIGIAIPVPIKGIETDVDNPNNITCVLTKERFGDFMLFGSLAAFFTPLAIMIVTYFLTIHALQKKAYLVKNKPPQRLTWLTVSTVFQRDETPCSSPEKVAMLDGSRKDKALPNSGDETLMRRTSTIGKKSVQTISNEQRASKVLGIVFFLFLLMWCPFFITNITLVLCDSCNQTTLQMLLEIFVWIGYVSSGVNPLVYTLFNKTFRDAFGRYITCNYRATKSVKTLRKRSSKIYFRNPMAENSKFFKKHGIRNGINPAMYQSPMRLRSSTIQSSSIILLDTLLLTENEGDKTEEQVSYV
T2 sequence (P25106 whole entry): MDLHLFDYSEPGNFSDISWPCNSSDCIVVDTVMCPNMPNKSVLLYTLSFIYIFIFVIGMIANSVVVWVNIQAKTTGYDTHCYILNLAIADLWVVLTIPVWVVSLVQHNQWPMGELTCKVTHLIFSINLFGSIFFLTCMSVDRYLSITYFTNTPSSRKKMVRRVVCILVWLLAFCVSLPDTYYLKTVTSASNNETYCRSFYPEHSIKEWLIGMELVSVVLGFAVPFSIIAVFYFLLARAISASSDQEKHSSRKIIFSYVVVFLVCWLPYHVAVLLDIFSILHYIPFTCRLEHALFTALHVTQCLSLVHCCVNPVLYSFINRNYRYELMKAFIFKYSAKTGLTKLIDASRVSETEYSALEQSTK

Row | SMILES | log(activity) [1] | log(activity) [2] | pKb [3] | Activity_index [4] | Activity index [4] | also measured
1 | CC(=O)c1ccccc1-c1nc(N)nc(NCc2ccccc2)n1 | inactive | inactive | inactive | inactive |  | 
2 | Nc1cc(-c2ccccc2CO)nc(NCc2ccccc2)n1 | inactive | inactive | inactive | inactive |  | 
3 | CC(=O)c1cccc(-c2nc(N)nc(NCc3ccccc3)n2)c1 | inactive | inactive | inactive | inactive |  | Activity [5]: inactive; Activity [6]: inactive; Activity [7]: inactive
4 | Nc1nc(NCCc2ccccc2)nc(-c2cc(Cl)ccc2CO)n1 | 1.09 | 0.03 |  |  | 6.26 | Activity [8]: inactive; Activity [9]: inactive; Ki ([10]; read-out: Ki): 0.209 µM; Ki ([10]; read-out: pKi (converted)): 0.1 to 0.316 µM; Activity [11]: inactive; Ki [12]: 0.678 µM; Activity [13]: Active; EC50 [14]: 1.7 µM; log(activity) [15]: 1.06; log(activity) [16]: 0.13; Activity index [17]: 5.92
5 | Nc1nc(NCCCCc2ccccc2)nc(-c2ccccc2CO)n1 | 0.62 | 0.21 |  |  | 6.35 | log(activity) [15]: 0.91; log(activity) [16]: 0.08; Activity index [17]: 5.89
6 | CC(O)c1ccccc1-c1nc(N)nc(NCc2ccccc2)n1 (stereo not given) | inactive | inactive | inactive | inactive |  | 
7 | Nc1nc(NCc2ccccc2)nc(-c2ccccc2)n1 | inactive | inactive | inactive | inactive |  | 
8 | Nc1nc(NCc2ccccc2)nc(-c2cccc(CO)c2)n1 | inactive | inactive | inactive | inactive |  | Activity [5]: inactive; Activity [6]: inactive; Activity [7]: inactive
9 | COc1cccc(CO)c1-c1nc(N)nc(NCc2ccccc2)n1 | inactive |  | inactive | inactive |  | 
10 | CN(C)c1nc(NCc2ccccc2)nc(-c2ccccc2CO)n1 | inactive | inactive | inactive | inactive |  | Activity [5]: inactive; Activity [6]: inactive; Activity [7]: inactive
11 | CNCc1ccccc1-c1nc(N)nc(NCc2ccccc2)n1 | inactive | inactive | inactive | inactive |  | 
12 | Cc1ccccc1-c1nc(N)nc(NCc2ccccc2)n1 | inactive | inactive | inactive | inactive |  | 
13 | Nc1nc(NCc2ccccc2)nc(-c2ccccc2CO)n1 | 0.6 | 0.36 |  |  | 5.31 | Activity [5]: Dose-dependent effect; log(activity) [15]: 0.8; log(activity) [16]: 0.04; Activity index [17]: 4.97
14 | CCOc1ccc(CNc2nc(N)nc(-c3ccccc3CO)n2)cc1 | 0.81 | -0.01 |  |  | 5.57 | 
15 | Nc1nc(NCCCc2ccccc2)nc(-c2cc(Cl)ccc2CO)n1 | 1.03 | 0.01 |  |  | 6.38 | Activity [8]: inactive; Activity [9]: inactive; Ki ([10]; read-out: Ki): 0.295 µM; Ki ([10]; read-out: pKi (converted)): 0.1 to 0.316 µM; Activity [11]: inactive; Ki [12]: 0.212 µM; Activity [13]: Active; EC50 [14]: 0.69 µM; log(activity) [15]: 0.99; log(activity) [16]: 0.13; Activity index [17]: 5.98
16 | COc1ccccc1CNc1nc(N)nc(-c2ccccc2CO)n1 | 0.98 | 0.06 |  |  | 5.03 | 
